Results on 13 compounds are retold here after ChEMBL document CHEMBL1821718, “Curcumin recognizes a unique binding site of tubulin” (J Med Chem, 2011).

pIC50: −log10 of the molar value. Calls of active or inactive are those of the source. The calls are words filed in the database; no cut-off is given here.

As usually defined, the pIC50 is −log10 of the IC50, conventionally taken in molar units.

The test system of assay [1] is A549. Description: Antiproliferative activity against human A549 cells assessed as loss of cell viability after 48 hrs by MTT assay. Format: functional, cell-based. The settings on record: A549, 48 h. In outline:
(§1)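 Cells seeded at 1 × 10^4 per well in DMEM with 10% FBS, 1 mM L-glutamine and antibiotics at 37 °C, 5% CO2. Exposed to 0–50 μM compound for 48 h. MTT (2 mg/mL in PBS) added until purple precipitate formed; absorbance read at 570 nm against 650 nm reference. Mean ± SEM, n = 4; IC50 taken from concentration-response.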
(In general: Tetrazolium dyes change colour on reduction, which living cells bring about.)

The test system of assay [2] is A549. Description: Perturbation of spindle microtubule and chromosomal organization in human A549 cells at 2.5 uM after 24 hrs by immunofluorescence method. The class given is functional, cell-based. An outline of the steps:
(§2)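 Cells exposed to 0–2.5 μM compound for 24 h, fixed in 2% paraformaldehyde, permeabilized, blocked with 5% BSA. Spindles stained with anti-α-tubulin (1:200) and rhodamine secondary (1:150); chromosomes stained with DAPI (1 μg/mL). Bipolar spindle and metaphase-plate alignment scored by confocal microscopy; three experiments.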

The test system of assay [3] is A549. Description: Induction of apoptosis in human A549 cells assessed as abnormality in nuclear DNA at 5 uM by DAPI staining technique. The class given is functional, cell-based.
Assay [4] concerns A549. Put plainly: Disruption of interphase microtubule network in human A549 cells at 2.5 uM after 24 hrs by confocal microscopy. Format: functional, cell-based. In outline: (§3)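 A549 or HeLa cells at 10^6 cells/mL exposed to 0–2.5 μM compound for 24 h. PBS-washed, fixed in 2% paraformaldehyde, permeabilized 1 h (0.1% Na citrate, 0.1% Triton), blocked in 5% BSA. Stained with mouse anti-α-tubulin (1:200) then rhodamine anti-mouse IgG (1:150) plus DAPI 1 μg/mL. Interphase network imaged by confocal microscopy; n = 3.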

Assay [5] relates to A549. Description: Induction of apoptosis in human A549 cells assessed as apoptotic cells at 5 uM after 48 hrs by FITC-conjugated annexin-V/PI assay. Format: functional. In outline: (§4)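 About 1 × 10^6 A549 or HeLa cells treated with 0–5 μM compound for 48 h. Stained 15 min at room temperature in the dark with FITC-annexin V (1 μg/mL) and PI (0.5 μg/mL) in Ca2+-enriched binding buffer. Annexin-V-positive fraction quantified by flow cytometry.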

Assay [6] in a line: Inhibition of goat brain tubulin polymerization assessed as turbidity by UV spectrophotometry. More on the design: species or system Capra hircus. An outline of the steps: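 Goat brain tubulin in PEM buffer (50 mM PIPES pH 7, 1 mM EGTA, 0.5 mM MgCl2) with 1 mM GTP. Assembly initiated with 10% DMSO at 37 °C and turbidity followed at 360 nm. Half-maximal inhibition taken as the concentration reducing polymer mass by 50%; run in triplicate, at least two repetitions.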

For assay [7], the system named is HeLa. Description: Induction of cell cycle arrest in human HeLa cells assessed as accumulation in G2/M phase at 5 uM after 24 hrs by flow cytometry. Format: functional, cell-based. (In general: In flow cytometry, cells or beads pass a laser one at a time.)
Assay [8] has as its system HeLa. Description: Disruption of human HeLa cell morphology at 2.5 to 5 uM after 24 hrs by phase contrast microscopy. Format: functional, cell-based. In outline: (§5)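 A549 and HeLa cells grown in DMEM with 10% FBS at 37 °C, 5% CO2, exposed to 2.5 or 5 μM compound for 24 h. Morphology of control and treated cells recorded by inverted phase-contrast microscopy.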
Assay [9] relates to HeLa. Put plainly: Induction of apoptosis in human HeLa cells assessed as apoptotic cells at 5 uM after 48 hrs by FITC-conjugated annexin-V/PI assay. The class given is functional. An outline of the steps: as §4
Assay [10] concerns HeLa. Description: Antiproliferative activity against human HeLa cells assessed as loss of cell viability after 48 hrs by MTT assay. Format: functional, cell-based. In outline: as §1
The test system of assay [11] is HeLa. Put plainly: Disruption of interphase microtubule network in human HeLa cells after 24 hrs by confocal microscopy. Format: functional, cell-based. An outline of the steps: as §3
Assay [12] deals with HeLa. Put plainly: Induction of apoptosis in human HeLa cells assessed as abnormality in nuclear DNA at 5 uM by DAPI staining technique. The class given is functional, cell-based.
In assay [13] the test system is HeLa. Put plainly: Perturbation of spindle microtubule and chromosomal organization in human HeLa cells at 2.5 uM after 24 hrs by immunofluorescence method. The class given is functional, cell-based. An outline of the steps: as §2
The nature of assay [14]: Binding affinity to goat brain tubulin by spectrofluorimetry.
Assay [15] relates to A549. Put plainly: Disruption of interphase microtubule network in human A549 cells after 24 hrs by confocal microscopy. Format: functional, cell-based. An outline of the steps:
as §3

Assay [16] has as its system A549. Description: Disruption of human A549 cell morphology at 2.5 to 5 uM after 24 hrs by phase contrast microscopy. The class given is functional, cell-based. In outline: as §5
The subject of assay [17] is HeLa. Description: Disruption of interphase microtubule network in human HeLa cells at 2.5 uM after 24 hrs by confocal microscopy. Format: functional, cell-based. An outline of the steps: as §3
For assay [18], the system named is HeLa. Description: Cell cycle arrest in nocodazole pre-treated human HeLa cells at 5 uM assessed as accumulation in G2/M phase after 8 hrs by flow cytometry. The class given is functional. In outline: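 HeLa cells at 1 × 10^6 cells/mL held 20 h in nocodazole (2 μM in methods; 1.5 μM in text), washed, then given fresh medium with 5 μM compound for 8 h. Fixed in ice-cold methanol, treated 4 h at 37 °C with 1 mg/mL RNase A, stained with PI. G2/M fraction measured by FACS.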

For another assay, the species on record is Capra hircus. Put plainly: Binding affinity to goat brain tubulin by isothermal titration calorimetry.
Another assay concerns MCF7. Put plainly: Cell cycle arrest in nocodazole pre-treated human MCF7 cells. Format: functional, cell-based.
A further assay relates to HeLa (Homo sapiens). Description: Induction of cell cycle arrest in human HeLa cells assessed as accumulation in G2/M phase at 5 uM after 24 hrs by flow cytometry.

As to `COc1cc(C=C(C(=O)/C=C/c2ccc(O)c(OC)c2)C(=O)/C=C/c2ccc(O)c(OC)c2)ccc1O`, the pIC50 in the assay on A549 [1] is 5.15; in assay [6] it was 4.80; with HeLa [10], 5.22. Besides, the outcome with A549 [2], in the assay on A549 [3], with A549 [4], in the assay on HeLa [8], with HeLa [12] and in the assay with HeLa [13] was Active. Also, the result in the assay on A549 [16] and in the assay on HeLa [17] was Active. Further, the Activity in the assay on A549 [5] was 45%; in the assay on HeLa [9] it was 38%; with HeLa [11], “Dose-dependent effect”; in the assay with A549 [15] it was “Dose-dependent effect”; in the assay with HeLa [18], 35%. Besides, in the assay with HeLa [7], the outcome was inactive. Moreover, the Ka in assay [14] came to 2.5 ×10⁶ /M.
As to `COc1ccc(/C=C/C(=O)O)cc1OC`, the outcome in the assay listed under Capra hircus was inactive.
`COc1cc(/C=C/C(=O)CC(=O)/C=C/c2ccc(O)c(OC)c2)ccc1O` [CURCUMIN]: the pIC50 in the assay with A549 [1] was 4.77; in [6] it was 4.70. Moreover, the outcome in the assay on A549 [2], in the assay with A549 [3], in the assay with A549 [4], in the assay on HeLa [7], in the assay on HeLa [8] and in the assay on HeLa [12] was inactive. The result in the assay on HeLa (Homo sapiens), in the assay with HeLa [13], with A549 [16] and with HeLa [17] was inactive. The Activity was 16% with A549 [5], 8% with HeLa [9] and 18% with HeLa [18]. The outcome with MCF7 was Active. In [14], this compound registered a Ka of 5.01 ×10⁵ /M.
For `COc1cc(/C=C/c2cc(/C=C/c3ccc(O)c(OC)c3)n(-c3cccc([N+](=O)[O-])c3)n2)ccc1O`, the pIC50 in assay [6] was 4.44.
Turning to `COc1cc(/C=C/c2cc(/C=C/c3ccc(O)c(OC)c3)n(-c3ccc(F)cc3)n2)ccc1O`, in assay [6], the pIC50 is 4.47.
As for `O=C(O)/C=C/c1ccccc1`, in the assay listed under Capra hircus, the result was inactive.
On to `COc1ccc(-n2nc(/C=C/c3ccc(O)c(OC)c3)cc2/C=C/c2ccc(O)c(OC)c2)cc1`, for which the pIC50 in assay [6] was 4.42.
Consider `COc1cc(/C=C/C(=O)CC(=O)/C=C/c2ccc(OC(C)=O)c(OC)c2)ccc1OC(C)=O`, for which the pIC50 in [6] is 4.22.
In the case of `O=C(O)/C=C/c1ccccc1O`, the outcome in the assay listed under Capra hircus was inactive.
For the compound `COc1cc(/C=C/c2cc(/C=C/c3ccc(O)c(OC)c3)on2)ccc1O`, the pIC50 in assay [6] was 4.59.
For `O=C(O)/C=C/c1ccc(O)c(O)c1`, in the assay listed under Capra hircus, the outcome was inactive.
In the case of `O=C(O)/C=C/c1ccc(O)cc1O`, in the assay filed under Capra hircus, the result was inactive.
Turning to `COc1cc(/C=C/c2cc(/C=C/c3ccc(O)c(OC)c3)[nH]n2)ccc1O` [CURCUMIN PYRAZOLE], in assay [6], the pIC50 was 4.64.
